Laboratory results: PubChem BioAssay AID449763 (Sanford-Burnham Center for Chemical Genomics, 2010)
Among all 330,000 compounds or so, about 1,100 (0.33%) were called active. What follows is part of a selection rich in actives, with near analogues and random picks from the rest. Values without a mark were called inactive.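 Rule for the calls: active = at 10 µM dose, activation of 40% or more, normalized to positive control; inactive = the rest.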

test: activators of apoptotic CHOP UPR arm, primary screen, cell-based, CHO-CHOP luciferase reporter, luminescence, uHTS (AID 449763); conditions: at 10 µM, stronger effect = higher value, percent of tunicamycin response over DMSO baseline;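 note: 100% = tunicamycin at 10 µg/mL and 0% = DMSO alone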
How it was run: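 Material: CHO-CHOP cells, stable luciferase reporter of PERK-eIF2a-CHOP signalling; quantity: 500 reporter cells seeded per well; buffer or medium: F12 medium containing 10% fetal bovine serum; compound: one dose, 10 µM in 0.5% DMSO; incubation: 6 h compound treatment, 37 °C; measured by: Steady-Glo luciferase luminescence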

Row | SMILES | activation
1 | Cc1ccc(NC(=O)c2cccs2)cc1S(=O)(=O)N(C)C | 1.35%
2 | CC(=O)Nc1ccc(Nc2ncnc3c2nnn3Cc2ccccc2Cl)cc1 | -0.872%
3 | CC(=O)c1sc(N/N=C\c2ccc(C)cc2)nc1C | 5.8%
4 | O=S(=O)(Nc1nccs1)c1ccc2c(c1)OCCO2 | -1.47%
5 | CCOc1ccccc1C1CC(c2cccc(NS(C)(=O)=O)c2)=NN1C(=O)c1ccccc1 (stereo not given) | 1.22%
6 | COc1cccc(/C=N/NC(=O)CNC(=O)c2ccc(S(=O)(=O)N3CCOCC3)cc2)c1OC | 3.45%
7 | COC(=O)c1ccc(C(=O)NC2CC(C)(C)Cc3c2cnn3-c2ccc(F)cc2)nc1 (stereo not given) | 0.891%
8 | COc1ccccc1/C=N\Nc1cc(C)nc(-n2nc(C)cc2C)n1 | 80.6% (active)
9 | CC(C)NC(=S)N1CCN(S(C)(=O)=O)CC1 | 0.831%
10 | O=C(CC(NCCN1CCOCC1)C(=O)O)Nc1cccc(Cl)c1 (stereo not given) | -1.8%
11 | Oc1cc2c(cc1O)CN(C(=S)NCCc1ccc(Cl)cc1)CCC2 | 58.3% (active)
12 | O=S(=O)(c1ccc(SCc2ccc(Br)cc2)nc1)N1CCOCC1 | 0.334%
13 | Cc1onc(C(=O)NN)c1-c1csc(COc2ccccc2)n1 | -0.475%
14 | Cc1nn(CC(=O)NCC2CCCO2)c(=O)c2cc3ccccc3n12 (stereo not given) | -0.347%
15 | N#Cc1ccc(Oc2cc(C(F)(F)F)nc(-c3ccccn3)n2)cc1 | -0.253%
16 | COc1ccc(CNc2ncnc3ccccc23)cc1 | 5.16%
17 | O=C(CSc1nnc(SCc2ccc(F)cc2)s1)Nc1ccc(C(=O)O)cc1 | -2.09%
18 | CCOc1cc(/C=N/NC(=O)c2ccc(CSc3nncn3C)cc2)ccc1OCC(=O)N1CCOCC1 | 0.857%
19 | OCCNc1nc(Nc2ccc(Cl)c(Cl)c2)nc2ccccc12 | 51.9% (active)
20 | CCCC1CC(C)(C(=O)Cn2[nH]c(=O)ccc2=O)OC1=O (stereo not given) | 1.35%
21 | COc1cccc(CNC(=O)c2cccnc2Sc2ccc(Cl)cc2)c1 | 0.384%
22 | Cc1ccc(C)c(S(=O)(=O)N2CCN(c3ncnc4sccc34)CC2)c1 | 5.68%
23 | Cc1cccc(CS(=O)(=O)c2ncc(Cl)c(C(=O)Nc3ccc(F)cc3)n2)c1 | 278% (active)
24 | CSc1nc(-c2ccccc2)nc(C(Cl)Cl)n1 | 46.2% (active)
25 | COc1ccc(NC2CC(=O)N(C)C2=O)cc1 (stereo not given) | -2.21%
